ChEMBL document CHEMBL3774342, “Indole Based Weapons to Fight Antibiotic Resistance: A Structure-Activity Relationship Study” (J Med Chem, 2016)
Values after ≈ are worked out from the molar mass of the structure shown.

Key:
Liver microsome [1] = assay: Drug level in human liver microsomes treated with Ethyl 1-(2-Methoxybenzyl)-2-methyl-5-(3-(piperidin-1-yl)-propoxy)-1H-indole-3-carboxylate at 10 uM preincubated for 5 mins followed by NADPH addition measured after 30 mins by HPLC-MS/MS analysis; assay type: ADME; conditions: 0.5 h
Outline: (§1)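 Human liver microsomes at 0.5 mg protein/ml in 100 mM potassium phosphate pH 7.4. Substrate at 10 µM final, pre-incubated 5 min at 37 °C with shaking, then started with 1 mM NADPH. Quenched at 0 and 30 min with cold acetonitrile containing labetalol internal standard. Spun 12000 g, 5 min, 4 °C; supernatant analysed by UHPLC C18 HPLC-MS/MS.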

Liver microsome [2] = assay: Drug level in human liver microsomes treated with Ethyl 1-Benzyl-2-methyl-5-(3-(piperazin1-yl)propoxy)-(1H)-indole-3-carboxylate at 10 uM preincubated for 5 mins followed by NADPH addition measured after 30 mins by HPLC-MS/MS analysis; assay type: ADME; conditions: 0.5 h; outline: as §1
Liver microsome [3] = assay: Drug level in human liver microsomes treated with Ethyl 1-benzyl-2-methyl-5-(3-(piperidin-1-yl)propoxy)-1H-indole-3-carboxylate at 10 uM preincubated for 5 mins followed by NADPH addition measured after 30 mins by HPLC-MS/MS analysis; assay type: ADME; conditions: 0.5 h; outline: as §1
[4] = biological target: T1, Quinolone resistance protein NorA (Staphylococcus aureus) (UniProt P0A0J7); assay: Inhibition of NorA efflux pump in Staphylococcus aureus 1199B assessed as reduction in EtBr efflux at 50 uM incubated for 20 mins measured for 5 mins by real-time fluorometric analysis
T1 sequence (whole entry): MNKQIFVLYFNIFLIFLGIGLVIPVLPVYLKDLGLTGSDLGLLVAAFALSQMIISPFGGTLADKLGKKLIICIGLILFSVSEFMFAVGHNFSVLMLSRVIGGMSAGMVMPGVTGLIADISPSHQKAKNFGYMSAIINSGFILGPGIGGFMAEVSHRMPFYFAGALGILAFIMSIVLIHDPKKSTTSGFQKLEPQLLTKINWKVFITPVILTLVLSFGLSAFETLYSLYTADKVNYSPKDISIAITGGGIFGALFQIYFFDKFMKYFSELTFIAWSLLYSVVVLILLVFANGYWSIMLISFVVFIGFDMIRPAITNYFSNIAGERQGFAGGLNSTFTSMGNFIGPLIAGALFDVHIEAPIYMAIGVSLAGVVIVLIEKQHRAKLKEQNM
Outline: (§2)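 SA-1199B (norA-overexpressing) grown overnight in cation-supplemented Mueller-Hinton broth, diluted 25-fold and grown at 35 °C to OD600 0.7–0.8. Loaded with EtBr 25 µM plus CCCP 100 µM (final), then resuspended in fresh broth. Fluorescence read at ex 485/em 645 nm for 5 min, ± compound. Efflux inhibition in % relative to untreated cells; screened at 50 µM. IC50 from concentration series; triplicate, two technical replicates each.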

Staphylococcus aureus = assay: Antimicrobial activity against Staphylococcus aureus 1199B by microdilution method; assay type: functional
Outline: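 MIC by broth microdilution following CLSI guidelines against S. aureus SA-1199B, a strain that overexpresses norA. Run on compounds giving at least 80% EtBr efflux inhibition and on selected weaker ones.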

[5] = biological target: T2, Quinolone resistance protein NorA (Staphylococcus aureus, UniProt P0A0J7); assay: Inhibition of NorA efflux pump in Staphylococcus aureus 1199B assessed as reduction in EtBr efflux incubated for 20 mins measured for 5 mins by real-time fluorometric analysis; outline: as §2
T2 sequence (P0A0J7 whole entry): T1 sequence (whole entry)

Liver microsome [6] = assay: Drug level in human liver microsomes treated with Ethyl 5-(3-Aminopropoxy)-1-benzyl-2-methyl-(1H)-indole-3-carboxylate at 10 uM preincubated for 5 mins followed by NADPH addition measured after 30 mins by HPLC-MS/MS analysis; assay type: ADME; conditions: 0.5 h; outline: as §1
[7] = Solubility of the compound in D2O solution at 25 degC by 1H NMR analysis; assay type: physicochemical
Outline: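 1H NMR in D2O at 25 °C with TSP internal standard, following a literature procedure.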

[8] = Metabolic stability in human liver microsomes assessed as compound remaining after at 10 uM preincubated for 5 mins followed by NADPH addition measured after 30 mins by HPLC-MS/MS analysis; assay type: ADME; conditions: read-out: Stability; outline: as §1
[9] = biological target: T1, Quinolone resistance protein NorA (Staphylococcus aureus); assay: Inhibition of NorA efflux pump in Staphylococcus aureus assessed as potentiation of ciprofloxacin-mediated antibacterial activity at 1.5 ug/ml relative to control
Liver microsome [10] = assay: Drug level in human liver microsomes treated with Ethyl 1-Benzyl-2-methyl-5-(2-(piperazin-1-yl)ethoxy)-1H-indole-3-carboxylate at 10 uM preincubated for 5 mins followed by NADPH addition measured after 30 mins by HPLC-MS/MS analysis; assay type: ADME; conditions: 0.5 h; outline: as §1

SMILES	inhibition [4] [%]	MIC (Staphylococcus aureus) [µg/mL]	IC50 [5] [µM]	further results
CCOC(=O)c1c(C)n(Cc2ccccc2O)c2ccc(OCCCN3CCCCC3)cc12				Drug metabolism (Liver microsome [1]): metabolite_detected
CCOC(=O)c1c(C)[nH]c2ccc(OCCCN3CCNCC3)cc12				Drug metabolism (Liver microsome [2]): metabolite_detected
CCOC(=O)c1c(C)[nH]c2ccc(OCCCN3CCCCC3)cc12	34.2			Drug metabolism (Liver microsome [3]): metabolite_detected; Drug metabolism (Liver microsome [1]): metabolite_detected
CCOC(=O)c1c(C)n(Cc2ccccc2C)c2ccc(OCCCN3CCCCC3)cc12	54	25 (≈ 55.7 µM)	4.8	
CCOC(=O)c1c(C)n(Cc2ccccc2)c2ccc(OCC(O)CN3CCOCC3)cc12 (configuration not stated)	99	> 100	17	
CCOC(=O)c1c(C)n(Cc2ccccc2)c2ccc(OCCc3ccccc3)cc12	4.7	> 100		
CCOC(=O)c1c(C)n(Cc2cccc(OC)c2)c2ccc(OCCCN3CCCCC3)cc12	77.1	> 100	7.3	
CCOC(=O)c1c(C)n(Cc2ccccc2)c2ccc(OCC(O)CN)cc12 (configuration not stated)	100	> 100	17.1	
CCOC(=O)c1c(C)n(Cc2ccc(OC)cc2)c2ccc(OCCCN3CCCCC3)cc12	77.7	> 100	7.1	
CCOC(=O)c1c(C)n(Cc2ccc(C)cc2)c2ccc(OCCCN3CCCCC3)cc12	58.3	25 (≈ 55.7 µM)	6.7	
CCOC(=O)c1c(C)[nH]c2ccc(OCCCN)cc12				Drug metabolism (Liver microsome [6]): metabolite_detected
CCOC(=O)c1c(C)n(Cc2ccc(F)cc2)c2ccc(OCCCN3CCCCC3)cc12	91.1	> 100	8.7	
CCOC(=O)c1c(C)n(Cc2ccccc2)c2ccc(OCCN3CCN(C)CC3)cc12	99.7	> 100	10.1	
CCOC(=O)c1c(C)n(Cc2ccccc2F)c2ccc(OCCCN3CCCCC3)cc12	89	> 100	4.8	
CCOC(=O)c1c(C)n(Cc2ccc([N+](=O)[O-])cc2)c2ccc(OCCCN3CCCCC3)cc12	89.9	> 100	6.5	
CCOC(=O)c1c(C)n(Cc2ccccc2)c2ccc(OCCCCN)cc12	93.7	100 (≈ 263 µM)	6.7	
CCOC(=O)c1c(C)n(Cc2ccccc2)c2ccc([N+](=O)[O-])cc12	9.1			
CCOC(=O)c1c(C)n(Cc2ccccc2)c2ccc(OCCN3CCCCC3)cc12	100	> 100	11.6	
CCOC(=O)c1c(C)n(Cc2ccccc2)c2ccc(OCC(O)CN3CCCCCC3)cc12 (configuration not stated)	92.8	100 (≈ 215 µM)	6.8	
CCOC(=O)c1c(C)n(Cc2ccccc2)c2ccc(OCCN3CCOCC3)cc12	90.9	> 100	16.8	
CCOC(=O)c1c(C)n(Cc2ccccc2)c2ccc(OCCCN3CCC(F)(F)CC3)cc12	25.9			
CCOC(=O)c1c(C)n(Cc2cccc(C)c2)c2ccc(OCCCN3CCCCC3)cc12	70.9	50 (≈ 111 µM)	6.1	
CCOC(=O)c1c(C)n(Cc2ccccc2)c2ccc(OCCN)cc12	67.7			
CCOC(=O)c1c(C)n(Cc2ccccc2)c2ccc(OCCCN3CCN(C)CC3)cc12	100	> 100	11.9	
CCOC(=O)c1c(C)n(Cc2ccccc2[N+](=O)[O-])c2ccc(OCCCN3CCCCC3)cc12	91.8	> 100	6.3	solubility [7]: 14 µM (≈ 6.71 µg/mL); remaining at 0.5 h, 10 µM [8]: 89%

SMILES	inhibition [4] [%]	MIC (Staphylococcus aureus) [µg/mL]	IC50 [5] [µM]	further results
O=[N+]([O-])c1ccc2[nH]c(-c3ccccc3)cc2c1				fold change (FC) [9]: 4
CCOC(=O)c1c(C)n(Cc2ccccc2)c2ccc(OCC(N)CO)cc12 (configuration not stated)	100	> 100	10.4	
CCOC(=O)c1c(C)n(Cc2cccc(C(F)(F)F)c2)c2ccc(OCCCN3CCCCC3)cc12	12.9	> 100	14.2	
CCOC(=O)c1c(C)n(Cc2ccccc2)c2ccc(OCCCCN3CCNCC3)cc12	71.9	> 100		
Cc1c(C(=O)O)c2cc(OCCCN)ccc2n1Cc1ccccc1				Drug metabolism (Liver microsome [6]): metabolite_detected
CCOC(=O)c1c(C)n(Cc2cccc(F)c2)c2ccc(OCCCN3CCCCC3)cc12	89.7	> 100	6.1	
Cc1c(C(=O)O)c2cc(OCCCN3CCNCC3)ccc2n1Cc1ccccc1				Drug metabolism (Liver microsome [2]): metabolite_detected
Cc1c(C(=O)O)c2cc(OCCCN3CCCCC3)ccc2n1Cc1ccccc1	0			Drug metabolism (Liver microsome [3]): metabolite_detected
CCOC(=O)c1c(C)n(Cc2ccccc2)c2ccc(OCC(CF)N3CCCCC3)cc12 (configuration not stated)	38.5	> 100		
Cc1c(C(=O)O)c2cc(OCCN3CCNCC3)ccc2n1Cc1ccccc1				Drug metabolism (Liver microsome [10]): metabolite_detected
CCOC(=O)c1c(C)[nH]c2ccc(OCCN3CCNCC3)cc12				Drug metabolism (Liver microsome [10]): metabolite_detected
CCOC(=O)c1c(C)n(Cc2ccc(C(F)(F)F)cc2)c2ccc(OCCCN3CCCCC3)cc12	77.7	> 100	14.1	
CCOC(=O)c1c(C)n(CCc2ccccc2)c2ccc(OCCCN3CCCCC3)cc12	99.3	> 100	13.7	
CCOC(=O)c1c(C)n(Cc2ccccc2)c2ccc(OCCCNCc3ccccc3)cc12	45.4			
Cc1cc2cc(OCCCN3CCCCC3)ccc2n1Cc1ccccc1	95.6	0.63 (≈ 1.74 µM)	6.6	solubility [7]: 70 µM (≈ 25.4 µg/mL); remaining at 0.5 h, 10 µM [8]: 100%
CCOC(=O)c1c(C)n(Cc2cccc([N+](=O)[O-])c2)c2ccc(OCCCN3CCCCC3)cc12	85.1	> 100	4.4	
CCOC(=O)c1c(C)n(Cc2ccccc2)c2ccc(OCC(O)CN3CCCCC3)cc12 (configuration not stated)	99.3	> 100	5.8	
CCOC(=O)c1c(C)n(Cc2ccccc2)c2ccc(OCCCN3CCCCCC3)cc12	77.4	> 100		
CCOC(=O)c1c(C)n(Cc2ccccc2)c2ccc(OCCCN3CCOCC3)cc12	98.6	> 100	10.6	
CCOC(=O)c1c(C)n(Cc2ccccc2)c2ccc(OC(C)=O)cc12	20.4			
CCOC(=O)c1c(C)n(Cc2ccccc2)c2ccc(OCCN(C)C)cc12	98.2	> 100	22.5	
CCOC(=O)Cc1c(C)n(Cc2ccccc2)c2ccc(OCCCN3CCCCCC3)cc12	98.4	100 (≈ 216 µM)	6.1	
CCOC(=O)c1c(C)n(Cc2ccccc2)c2ccc(O)cc12	1	> 100		
CCOC(=O)c1c(C)n(Cc2ccccc2)c2ccc(C(F)(F)F)cc12	36.6			
